# Source: ChEMBL document CHEMBL1275442, “Pharmacokinetics and tissue distribution of anidulafungin in rats” (Antimicrob Agents Chemother, 2008)
# Legend:
# Assay type in all cases: ADME, organism-based
# [1] = Cmax in F344 rat lung at 5 mg/kg, iv administered as single bolus dose after 5 min by HPLC method; set-up: dose 5 mg/kg, route intravenous
# Summary of the method: (§1)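 Male F344 rats, 10–11 weeks, 223.6–243.8 g, given one IV dose of [¹⁴C]anidulafungin, 5 mg/kg, over about 5 min. Tissues and blood sampled at 0.083–72 h (n = 3 rats per time). Parent drug measured by HPLC; LLOQ/ULOQ were 20/5,120 ng/ml for plasma and 220/56,320 ng/g for tissue. Noncompartmental parameters taken from the composite mean profile.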
# Cerebrospinal fluid = experiment: Drug level in Long Evans rat cerebrospinal fluid assessed as radioactivity per gram of tissue at 5 mg/kg, iv administered as single bolus dose measured 168 hrs postdose by autoradiography; set-up: dose 5 mg/kg, route intravenous; settings: in vivo
# Summary of the method: (§2)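 Male pigmented Long Evans (HsdBlu:LE) rats, 7.5 weeks old, 202 to 217 g, single iv [¹⁴C]anidulafungin; one rat per sampling time. Euthanized by isoflurane and cardiac-puncture exsanguination. Sagittal whole-body sections quantified by phosphorimaging autoradiography, single samples corrected for section thickness across multiple sections per tissue. Concentrations (μg eq/g drug-derived radioactivity) interpolated from least-squares standard curves per scan.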
# Kidney = experiment: AUC (0 to infinity) in F344 rat kidney at 5 mg/kg, iv administered as single bolus dose; set-up: time infinity, dose 5 mg/kg, route intravenous; settings: in vivo; summary of the method: as §1
# Zone of skin = experiment: AUC (0 to 24 hrs) in F344 rat skin at 5 mg/kg, iv administered as single bolus dose; set-up: time < 24 hr, dose 5 mg/kg, route intravenous; settings: in vivo; summary of the method: as §1
# Liver = experiment: Drug level in Long Evans rat liver assessed as low disposition of radioactivity per gram of tissue at 5 mg/kg, iv administered as single bolus dose measured 6 hrs postdose by autoradiography; set-up: dose 5 mg/kg, route intravenous; settings: in vivo; summary of the method: as §2
smiles,measurement,setting,value
CCCCCOc1ccc(-c2ccc(-c3ccc([14C](=O)N[C@H]4C[C@@H](O)[C@@H](O)NC(=O)[C@@H]5[C@@H](O)[C@@H](C)CN5C(=O)[C@H]([C@@H](C)O)NC(=O)[C@H]([C@H](O)[C@@H](O)c5ccc(O)cc5)NC(=O)[C@@H]5C[C@@H](O)CN5C(=O)[C@H]([C@@H](C)O)NC4=O)cc3)cc2)cc1 [14C-ANIDULAFUNGIN],Cmax,[1],31100 ng/g
same,Drug uptake,Cerebrospinal fluid,2.18 ugequiv
same,AUC,Kidney,658.93 µg·h/g
same,AUC,Zone of skin,102.72 µg·h/g
same,Drug uptake,Liver,17.68 ugequiv
